Source: PubChem BioAssay (several laboratories)
HUVEC prolif 384 – inhibitors of HUVEC proliferation, primary screen, cell-based, 384-well | viability, % at 10 µM (by protocol) | AID 648, 2007 | CellTiter-Glo luminescence, 72 h; active compounds read low | 86,000 tested, 1.1% active;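 active means viability at or below 30%; inactive means viability above 30%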;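 further: 100% = median luminescence of DMSO-only cell control wells on each plate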
Fibroblast inh – antiproliferative effect on LL 47 fibroblasts – human, LL 47 cells, CellTiter-Glo luminescence, primary screen | LL 47 human lung fibroblast viability, ATP luminescence; active compounds read low | viability, % at 10 µM | 85,000 tested, 1.1% active | AID 719, 2007;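 active means viability at or below 50% in the single dose screen; inactive means viability above 50%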;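 further: compound exposure lasted 72 h before the ATP readout; 100% = median luminescence of untreated cell-only wells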
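Material: human lung fibroblast line LL 47, low passage; Evaluation: viability percentage against median untreated-cell control; Buffer or medium: 15% FBS in IMEM; Incubation: 72 h compound exposure at 37 °C after overnight plating; Dosing: 0.1% DMSO in all compound wells; Measured by: CellTiter-Glo luminescence.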
Phagocytosis inh – inhibitors of macrophage phagocytosis, primary screen, imaging, J774A.1 cells, IgG beads. J774A.1 macrophage IgG-bead phagocytosis. 110,000 tested, 0.07% active. inhibition, % at 5 µM;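 active means inhibition above the mean of the plate negative controls plus 5 SD, cut at about 13% in these data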;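 further: phagocytic index as fraction of beads internalized from green versus red external bead signal; plate controls were DMSO negative control for no effect and cytochalasin-D positive control for full effect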
PTEN del growth – growth suppression of PTEN-null HCT116, primary screen, cell-based, CellTiter-Glo. HCT116 PTEN-null viability, 60 h; active compounds read low. viability, % at 10 µM. 140,000 tested, 1.2% active;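 active means viability at or below a set limit, 4 SD under the median of all tested compounds, cut at about 3.7% in these data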;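 further: PTEN knockout HCT116 line with beta catenin targeted HCT116 as companion control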
HCT116 bCat-KO – primary screen for growth suppressors in beta-catenin knockout HCT116 cells (colon tumor, human). HCT116 beta-catenin knockout viability, CellTiter-Glo, 60 h; active compounds read low. viability, % at 10 µM. 140,000 tested, 1.5% active;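 active means viability at or under a set limit, the compound median less 4 SD, cut at about 6% in these data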;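 further: 0% = Hyamine 1622 control at 20 µM and 100% = untreated cell control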
H69AR growth 86K – proliferation blockers of H69AR lung cancer cells, primary screen, cell-based, human, 86K library; H69AR lung tumor viability, ATP luminescence, 72 h; active compounds read low; viability, % at 10 µM; 85,000 tested, 6% active;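 active means viability at or below 40%; inactive means viability above 40%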;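 further: multidrug resistant small cell line overexpressing MRP-1 efflux transporter; 100% = mean luminescence of untreated control wells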
The depositor's hits bear a star; . = not tested or not shown. The sample as a whole holds a higher share of hits than the screen did.

SMILES | HUVEC prolif 384 | Fibroblast inh | Phagocytosis inh | PTEN del growth | HCT116 bCat-KO | H69AR growth 86K
c1ccc2c(CSCCc3ccncc3)cccc2c1 | 85.3 | 102.7 | . | 77.8 | 71.8 | 33.9*
COc1ccc(N2CCN(c3nc(Cl)nc(Nc4ccc(F)cc4)n3)CC2)cc1 | . | . | -4.5 | 52.1 | 61.3 | .
O=C(Nc1ccc(Cl)cc1C(=O)NCC1CCCO1)c1ccc(Cl)cc1Cl (centres undefined) | . | . | -2.4 | 84.3 | 92.9 | .
COC(=O)Cc1cc(=O)[nH]c(/N=C(/NC(=O)c2ccccc2)Nc2ccccc2C)n1 | 67.8 | 94.7 | . | . | . | 82.3
Cc1oc2c(cc(NS(=O)(=O)c3cccs3)c3ccccc32)c1C(=O)OC(C)C | 75.8 | 91.1 | . | 80.2 | 77.9 | 72.7
Cc1ccc(-c2[nH]nc(N)c2N=Nc2ccccc2C)cc1 | . | . | 2.9 | 5.3 | 3.1* | .
CC1CCc2c(sc3ncn4c(SCC(=O)NCc5ccco5)nnc4c23)C1 (centres undefined) | 88.1 | 101.9 | 0.0 | 72.3 | 61.9 | 10.1*
O=C(CN1CCN(S(=O)(=O)c2ccc(Br)cc2)CC1)Nc1ccc2c(c1)OCCO2 | 88.0 | 98.4 | -1.8 | 94.3 | 94.5 | 17.1*
COc1ccc(CCNC(=O)CSc2nc3ccccc3o2)cc1 | 82.8 | 95.6 | -0.8 | 96.9 | 91.2 | 81.1
O=C(Oc1ccccc1)c1cccc2cccnc12 | 86.7 | 35.6* | . | 1.7* | 3.3* | 0.8*
O=S(=O)(Nc1ccc(-c2csc(-c3ccccc3)n2)cc1)c1ccccc1 | . | . | -3.1 | 94.3 | 87.9 | .
CN(C)c1ccc2c(O)cc(=O)n(C)c2c1 | 95.4 | 102.2 | -2.2 | 76.2 | 73.3 | 21.5*
CCN(C(=O)c1cnc(N2CCN(c3ncccn3)CC2)c2ccccc12)c1cccc(Cl)c1 | 50.8 | 75.6 | . | 5.4 | 4.0* | 20.3*
CCOc1cc(C2C(C#N)=C(N)OC(C)=C2C(C)=O)c(Br)c(Br)c1OC(C)C (centres undefined) | 31.4 | 61.6 | . | 10.5 | 12.3 | 3.2*
Cc1cc(NC(=O)c2cccc(S(=O)(=O)N(C)C)c2)n(-c2ccccn2)n1 | 78.9 | 96.0 | 0.2 | 101.5 | 93.0 | 26.4*
CC1Cc2nc(SCC(=O)OCc3ccccc3)n(C)c(=O)c2S1 (centres undefined) | 93.4 | 89.7 | -1.7 | 92.6 | 96.8 | 93.7
CCOC(=O)C1=C(C)NC(=O)C(C#N)C1c1ccco1 (centres undefined) | 95.5 | 99.3 | 0.0 | 115.7 | 105.5 | 100.4
COc1ccc(-c2nsc3c(N4CCN(S(=O)(=O)c5ccccc5)CC4)ncnc23)cc1 | 72.7 | 90.2 | -1.7 | . | . | 6.2*
COc1ccccc1/C=C/C(=O)OCC(=O)Nc1cc(C(F)(F)F)ccc1N1CCOCC1 | . | . | 1.7 | 60.5 | 48.3 | .
COc1ccc(-c2nnc3n2N=C(C)CS3)cc1 | 79.7 | 97.4 | . | 99.9 | 79.6 | 84.1
COc1ccc(-c2cc(C(F)(F)F)n3ncc(C(=O)NCC4CCCO4)c3n2)cc1 (centres undefined) | 99.0 | 97.5 | -1.4 | 61.3 | 71.6 | 20.4*
CCCc1nc2oc(C(=O)c3ccccc3)c(N)c2c2c1COC(C)(C)C2 | 46.7 | 40.5* | 0.4 | 44.6 | 35.5 | 5.7*
Cc1ccc2nc(NC(=O)c3ccc(Cl)s3)sc2c1 | 70.1 | 50.8 | -0.1 | 80.4 | 86.4 | 20.2*
COc1cc2c(cc1OC)C(c1ccc(-c3ccc(Cl)cc3Cl)o1)=NCC2 | . | . | . | 13.3 | 11.4 | .
Cc1ccc2nc(NC(=O)c3cccc(-c4cc5ccccc5oc4=O)c3)sc2c1 | . | . | 0.0 | 2.2* | 3.0* | .
Clc1ccc(C2=Nn3c(nnc3-c3cc(-c4ccccc4)n[nH]3)SC2)cc1 | . | . | 0.3 | 62.9 | 62.4 | .
CC(C)(C)c1nnc(N/N=C/c2ccc(Br)cc2)n(N)c1=O | . | . | -1.0 | 91.0 | 95.1 | .
CCOc1ccc(-c2[nH]ncc2Oc2cccc(OC)c2)c(O)c1 | 68.8 | 92.8 | 2.1 | 89.5 | 87.4 | 18.0*
CC(=S)c1c(C)cc2cc(C)ccn12 | . | . | 0.9 | 99.3 | 104.4 | .
